ChEMBL document CHEMBL2434913 (Bioorg Med Chem Lett, 2013)

The compounds below were run against T1, Prostaglandin G/H synthase 2 (Mus musculus) (UniProt Q05769) (assay: Inhibition of purified mouse COX-2 assessed as inhibition of PGE2/PGD2 formation preincubated at 10 uM for 3 mins before arachidonic acid substrate addition measured after 30 seconds by LC-MS-MS method).
T1 sequence (whole entry): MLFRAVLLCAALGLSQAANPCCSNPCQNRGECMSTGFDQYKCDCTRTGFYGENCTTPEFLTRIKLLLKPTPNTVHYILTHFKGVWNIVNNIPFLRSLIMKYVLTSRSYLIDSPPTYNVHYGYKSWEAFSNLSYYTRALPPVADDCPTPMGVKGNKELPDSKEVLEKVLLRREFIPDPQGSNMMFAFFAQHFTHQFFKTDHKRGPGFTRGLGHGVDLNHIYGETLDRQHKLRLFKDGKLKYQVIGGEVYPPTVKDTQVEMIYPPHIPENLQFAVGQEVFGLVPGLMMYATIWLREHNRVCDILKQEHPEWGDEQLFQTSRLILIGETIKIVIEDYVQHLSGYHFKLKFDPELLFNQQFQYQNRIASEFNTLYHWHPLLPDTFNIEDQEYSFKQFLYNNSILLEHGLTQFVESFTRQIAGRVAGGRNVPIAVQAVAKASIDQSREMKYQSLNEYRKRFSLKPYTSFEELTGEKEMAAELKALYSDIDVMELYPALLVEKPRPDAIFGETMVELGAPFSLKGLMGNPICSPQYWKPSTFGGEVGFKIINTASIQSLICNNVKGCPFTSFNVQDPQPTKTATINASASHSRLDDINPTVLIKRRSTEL
Summary of the method: (§1)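 Purified murine COX-2 (50 nM) preincubated 3 min with test agent at 10 µM in DMSO, alongside a solvent control. Then 2-AG or AA added at 5 µM, 37 °C, for 30 s. Read-out is percent inhibition of substrate oxygenation versus control. Mean ± SD, n = 6.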
In the case of `O=C(O)Cc1ccccc1Nc1c(Cl)cc(Br)cc1Cl`, the inhibition is reported as 55%. In the case of `Cc1ccc(Nc2ccccc2Cl)c(CC(=O)O)c1`, the inhibition is reported as 0%. Compound `Cc1cccc(F)c1Nc1ccccc1CC(=O)O` has an inhibition of 0%. In the case of `Cc1ccc(Nc2c(Cl)cccc2Cl)c(CC(=O)O)c1`, the inhibition is reported as 60%. Compound `O=C(O)Cc1ccccc1Nc1ccccc1F` has an inhibition of 0%. Work on `Cc1ccc(Nc2c(C)cccc2F)c(CC(=O)O)c1` yielded an inhibition of 0%. For `Cc1ccc(Nc2c(F)cccc2F)c(CC(=O)O)c1`, the inhibition was 0%. In the case of `Cc1ccc(Nc2ccccc2F)c(CC(=O)O)c1`, the inhibition is reported as 0%. In the case of `Cc1ccc(Nc2c(Cl)cc(Cl)cc2Cl)c(CC(=O)O)c1`, the inhibition is reported as 32%. With `Cc1ccc(Nc2ccccc2)c(CC(=O)O)c1` the inhibition was 10%.

These compounds were tested against T1, Prostaglandin G/H synthase 2 (Mus musculus) (assay: Inhibition of purified mouse COX-2 assessed as inhibition of PGE2-G/PGD2-G formation preincubated at 10 uM for 3 mins before 2-AG substrate addition measured after 30 seconds by LC-MS-MS method).
Summary of the method: as §1
Compound `Cc1cccc(F)c1Nc1ccccc1CC(=O)O` has an inhibition of 15%. `O=C(O)Cc1ccccc1Nc1ccccc1F` showed an inhibition of 25%. Work on `Cc1ccc(Nc2c(C)cccc2F)c(CC(=O)O)c1` yielded an inhibition of 0%. For `Cc1ccc(Nc2ccccc2)c(CC(=O)O)c1`, the inhibition was 0%.

Each compound was assayed against T2, Prostaglandin G/H synthase 2 (Mus musculus, UniProt Q05769) (assay: Inhibition of purified mouse COX-2 assessed as inhibition of PGE2/PGD2 formation preincubated for 3 mins before arachidonic acid substrate addition measured after 30 seconds by LC-MS-MS method).
T2 sequence (Q05769 whole entry): T1 sequence (whole entry)
`O=C(O)Cc1ccccc1Nc1c(Cl)cc(Br)cc1Cl` was tested, and the IC50 was 140 nM. Compound `Cc1ccc(Nc2c(Cl)cccc2Cl)c(CC(=O)O)c1` has an IC50 of 200 nM.

These compounds were tested against T2, Prostaglandin G/H synthase 2 (assay: Inhibition of purified mouse COX-2 assessed as inhibition of PGE2-G/PGD2-G formation preincubated for 3 mins before 2-AG substrate addition measured after 30 seconds by LC-MS-MS method).
With `O=C(O)Cc1ccccc1Nc1c(Cl)cc(Br)cc1Cl` the IC50 was 60 nM. `Cc1ccc(Nc2ccccc2Cl)c(CC(=O)O)c1` was tested, and the IC50 was 60 nM. `O=C(O)Cc1ccccc1Nc1ccccc1Cl` gave an IC50 of 3900 nM. Work on `Cc1ccc(Nc2c(Cl)cccc2Cl)c(CC(=O)O)c1` yielded an IC50 of 30 nM. Compound `Cc1ccc(Nc2c(F)cccc2F)c(CC(=O)O)c1` has an IC50 of 1000 nM. Compound `Cc1ccc(Nc2ccccc2F)c(CC(=O)O)c1` has an IC50 of 1800 nM. `Cc1ccc(Nc2c(Cl)cc(Cl)cc2Cl)c(CC(=O)O)c1` gave an IC50 of 70 nM. Compound `O=C(O)Cc1ccccc1Nc1c(F)cccc1F` has an IC50 of 1200 nM. Compound `O=C(O)Cc1ccccc1Nc1c(F)cccc1Cl` has an IC50 of 40 nM.
